Experimental data taken from ChEMBL document CHEMBL2046296, “Synthesis and antidepressant activity of arylalkanol-piperidine derivatives as triple reuptake inhibitors” (Eur J Med Chem, 2012).

Assays:
Mus musculus [1] = assay: Antidepressant activity in mouse assessed as decrease in immobility at 10 mg/kg, po administered 30 mins prior to testing by tail suspension test relative to vehicle control; assay type: functional; set-up: scale not given: the % may be the effect or the level left
Outline: (§1)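 Oral doses of 10–50 mg/kg (three doses) were given once, 30 min before testing. Mice were hung by adhesive tape 1 cm from the tail tip, 75 cm above the tabletop. Immobility was recorded for 5 min, scored blind, 10–12 mice per group, against vehicle controls. One-way ANOVA with Scheffe post hoc test; p<0.05 significant.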

Mus musculus [2] = assay: Antidepressant activity in mouse assessed as decrease in immobility at 50 mg/kg, po administered 30 mins prior to testing by tail suspension test relative to vehicle control; assay type: functional; set-up: scale not given: the % may be the effect or the level left; outline: as §1
Mus musculus [3] = assay: Toxicity in mouse assessed as increase in locomotor activity at 50 mg/kg, po up to 5 mins relative to vehicle treated control; assay type: organism-based; set-up: dose 50 mg/kg, route oral; details: in vivo
Outline: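 Mice were dosed orally at 50 mg/kg and 30 min later placed singly in new 35×35×35 cm plastic cages under dim light with sound attenuation. Activity was logged by a monitoring apparatus at intervals up to 30 min, and the 5 min point was analysed. Mean ± SEM; one-way ANOVA, Scheffe post hoc, versus control.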

[4] = target: T1, 5-hydroxytryptamine receptor 1A (Homo sapiens) (UniProt P08908); assay: Displacement of [3H]8-OH-DPAT from human recombinant 5HT1A receptor expressed in CHO cells at 10 uM after 60 mins by liquid scintillation counting; assay type: cell-based
T1 sequence (whole entry): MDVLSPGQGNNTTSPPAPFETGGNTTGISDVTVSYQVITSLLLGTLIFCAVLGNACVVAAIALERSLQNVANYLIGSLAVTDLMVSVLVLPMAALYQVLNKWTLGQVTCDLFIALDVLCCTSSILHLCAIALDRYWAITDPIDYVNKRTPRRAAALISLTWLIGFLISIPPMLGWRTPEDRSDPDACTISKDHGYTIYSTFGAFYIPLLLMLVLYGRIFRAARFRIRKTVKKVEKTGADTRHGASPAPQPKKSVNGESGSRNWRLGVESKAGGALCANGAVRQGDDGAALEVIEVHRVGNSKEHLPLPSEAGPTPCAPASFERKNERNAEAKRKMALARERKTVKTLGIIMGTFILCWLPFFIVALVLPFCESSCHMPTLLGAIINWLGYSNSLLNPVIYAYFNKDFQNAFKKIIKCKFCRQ
Outline: (§2)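 Radioligand binding panel run by a contract lab (CEREP). Percent inhibition of specific radioligand binding was measured at a single primary test concentration of 10.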

[5] = target: 5-hydroxytryptamine receptor 2A (Homo sapiens) (UniProt P28223); assay: Displacement of [3H]Ketanserin from human recombinant 5HT2A receptor expressed in CHO cells at 10 uM after 15 mins by liquid scintillation counting; assay type: cell-based; outline: as §2
[6] = target: T2, 5-hydroxytryptamine receptor 3A (Homo sapiens) (UniProt P46098); assay: Displacement of [3H]BRL43694 from human recombinant 5HT3 receptor expressed in CHO cells at 10 uM after 60 mins by liquid scintillation counting; assay type: cell-based; outline: as §2
T2 sequence (whole entry): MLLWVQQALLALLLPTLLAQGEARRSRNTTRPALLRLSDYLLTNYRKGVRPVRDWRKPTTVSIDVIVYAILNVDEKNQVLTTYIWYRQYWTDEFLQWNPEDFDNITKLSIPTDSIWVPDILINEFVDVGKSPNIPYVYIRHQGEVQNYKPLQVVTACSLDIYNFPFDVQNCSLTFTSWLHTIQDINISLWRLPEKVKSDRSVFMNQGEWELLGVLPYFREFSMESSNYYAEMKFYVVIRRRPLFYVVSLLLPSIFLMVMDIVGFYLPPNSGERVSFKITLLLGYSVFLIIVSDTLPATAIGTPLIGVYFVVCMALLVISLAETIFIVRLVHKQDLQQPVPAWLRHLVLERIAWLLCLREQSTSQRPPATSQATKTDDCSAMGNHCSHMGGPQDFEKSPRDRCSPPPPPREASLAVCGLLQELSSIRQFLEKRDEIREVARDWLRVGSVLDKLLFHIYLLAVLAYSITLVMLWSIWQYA

[7] = target: 5-hydroxytryptamine receptor 5A (Homo sapiens) (UniProt P47898); assay: Displacement of [3H]LSD from 5HT5A receptor at 10 uM; outline: as §2
[8] = target: 5-hydroxytryptamine receptor 7 (Homo sapiens) (UniProt P34969); assay: Displacement of [3H]LSD from human recombinant 5HT7 receptor expressed in CHO cells at 10 uM after 120 mins by liquid scintillation counting; assay type: cell-based; outline: as §2
[9] = target: D(2) dopamine receptor (Homo sapiens) (UniProt P14416); assay: Displacement of [3H]Methylspiperone from dopamine D2 receptor at 10 uM; outline: as §2
[10] = target: D(3) dopamine receptor (Homo sapiens) (UniProt P35462); assay: Displacement of [3H]Methylspiperone from human recombinant dopamine D3 receptor expressed in CHO cells at 10 uM after 60 mins by liquid scintillation counting; assay type: cell-based; outline: as §2
[11] = target: Adrenergic receptor alpha-2 (Rattus norvegicus) (UniProt P22086+P19328+P22909); assay: Displacement of [3H]RX821002 from rat alpha2 adrenergic receptor at 10 uM after 30 mins by liquid scintillation counting; outline: as §2
[12] = target: Histamine H2 receptor (Homo sapiens) (UniProt P25021); assay: Displacement of [I125}APT from histamine H2 receptor at 10 uM; outline: as §2
[13] = target: T3, Muscarinic acetylcholine receptor M1 (Homo sapiens) (UniProt P11229); assay: Displacement of [3H]pirenzepine from human recombinant M1 receptor expressed in CHO cells at 10 uM after 60 mins by liquid scintillation counting; assay type: cell-based; outline: as §2
T3 sequence (whole entry): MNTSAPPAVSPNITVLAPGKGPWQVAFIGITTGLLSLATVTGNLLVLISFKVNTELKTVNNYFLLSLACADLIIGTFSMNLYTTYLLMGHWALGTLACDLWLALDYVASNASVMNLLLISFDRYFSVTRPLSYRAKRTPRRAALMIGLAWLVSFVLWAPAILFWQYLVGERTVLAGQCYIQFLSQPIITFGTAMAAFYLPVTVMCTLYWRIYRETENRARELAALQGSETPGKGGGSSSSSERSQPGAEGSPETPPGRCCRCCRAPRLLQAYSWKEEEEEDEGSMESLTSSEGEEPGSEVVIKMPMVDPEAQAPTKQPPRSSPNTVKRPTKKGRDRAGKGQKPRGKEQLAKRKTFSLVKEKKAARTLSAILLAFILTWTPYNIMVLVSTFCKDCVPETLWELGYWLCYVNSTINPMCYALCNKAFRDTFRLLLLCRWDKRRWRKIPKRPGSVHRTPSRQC

[14] = target: Sodium-dependent serotonin transporter (Homo sapiens, UniProt P31645); assay: Inhibition of [3H]serotonin uptake at human SERT expressed in HEK293 cells after 10 min by scintillation counting
[15] = target: Sodium-dependent noradrenaline transporter (Homo sapiens, UniProt P23975); assay: Inhibition of [3H]noradrenaline uptake at human NET expressed in HEK293 cells after 10 mins by scintillation counting
[16] = target: 5-hydroxytryptamine receptor 1B (Homo sapiens) (UniProt P28222); assay: Displacement of [I125]CYP from 5HT1B receptor at 10 uM; outline: as §2
Chain of 5-hydroxytryptamine receptor 1B (Homo sapiens) (P28222 whole entry): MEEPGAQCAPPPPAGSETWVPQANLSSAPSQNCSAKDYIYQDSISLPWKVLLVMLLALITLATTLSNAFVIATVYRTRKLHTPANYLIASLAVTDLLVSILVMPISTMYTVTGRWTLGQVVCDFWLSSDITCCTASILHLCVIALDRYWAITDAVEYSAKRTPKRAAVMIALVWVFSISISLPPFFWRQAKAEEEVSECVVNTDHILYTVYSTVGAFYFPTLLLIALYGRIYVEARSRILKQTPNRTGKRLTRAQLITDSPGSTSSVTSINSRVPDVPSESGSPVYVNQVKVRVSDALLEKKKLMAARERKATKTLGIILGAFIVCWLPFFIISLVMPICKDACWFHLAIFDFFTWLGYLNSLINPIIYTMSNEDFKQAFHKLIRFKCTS

Chain of 5-hydroxytryptamine receptor 5A (Homo sapiens) (P47898 whole entry): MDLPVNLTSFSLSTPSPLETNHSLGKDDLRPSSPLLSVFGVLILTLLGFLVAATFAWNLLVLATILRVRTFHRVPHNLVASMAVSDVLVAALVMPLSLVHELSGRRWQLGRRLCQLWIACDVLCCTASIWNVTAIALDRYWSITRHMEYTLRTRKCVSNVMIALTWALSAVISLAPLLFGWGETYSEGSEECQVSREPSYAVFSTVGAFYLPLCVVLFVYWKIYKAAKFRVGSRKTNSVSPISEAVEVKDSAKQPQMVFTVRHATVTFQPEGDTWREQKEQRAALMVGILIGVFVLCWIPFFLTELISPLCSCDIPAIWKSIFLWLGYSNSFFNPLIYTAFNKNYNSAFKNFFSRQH
Chain of Sodium-dependent serotonin transporter (P31645 whole entry): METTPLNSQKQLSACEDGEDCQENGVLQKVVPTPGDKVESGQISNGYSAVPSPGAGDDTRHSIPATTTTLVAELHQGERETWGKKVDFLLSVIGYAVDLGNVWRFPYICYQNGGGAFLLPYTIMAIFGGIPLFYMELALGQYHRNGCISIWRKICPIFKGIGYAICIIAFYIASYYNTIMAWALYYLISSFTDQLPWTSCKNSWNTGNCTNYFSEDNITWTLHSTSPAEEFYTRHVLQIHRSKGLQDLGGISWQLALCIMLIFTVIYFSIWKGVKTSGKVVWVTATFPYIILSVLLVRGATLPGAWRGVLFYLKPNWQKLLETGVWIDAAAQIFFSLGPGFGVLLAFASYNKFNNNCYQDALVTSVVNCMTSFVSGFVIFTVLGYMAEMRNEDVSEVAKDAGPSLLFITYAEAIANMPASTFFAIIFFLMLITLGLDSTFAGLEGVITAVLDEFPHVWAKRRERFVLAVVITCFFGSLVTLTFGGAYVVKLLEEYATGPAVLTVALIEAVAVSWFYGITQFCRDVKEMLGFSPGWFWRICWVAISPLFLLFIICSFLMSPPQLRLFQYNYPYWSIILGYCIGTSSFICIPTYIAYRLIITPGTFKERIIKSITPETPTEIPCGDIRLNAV
Chain of Histamine H2 receptor (Homo sapiens) (P25021 whole entry): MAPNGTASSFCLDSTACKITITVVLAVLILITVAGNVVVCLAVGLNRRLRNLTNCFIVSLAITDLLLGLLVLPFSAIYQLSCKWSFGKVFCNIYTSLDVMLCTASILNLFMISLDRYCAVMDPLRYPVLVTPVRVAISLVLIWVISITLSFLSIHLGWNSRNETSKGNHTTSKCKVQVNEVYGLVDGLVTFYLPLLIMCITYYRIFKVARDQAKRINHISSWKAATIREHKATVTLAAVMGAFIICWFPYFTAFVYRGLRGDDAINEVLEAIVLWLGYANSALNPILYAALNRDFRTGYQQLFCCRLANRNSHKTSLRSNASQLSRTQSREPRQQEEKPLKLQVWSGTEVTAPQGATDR
Chain of D(3) dopamine receptor (Homo sapiens) (P35462 whole entry): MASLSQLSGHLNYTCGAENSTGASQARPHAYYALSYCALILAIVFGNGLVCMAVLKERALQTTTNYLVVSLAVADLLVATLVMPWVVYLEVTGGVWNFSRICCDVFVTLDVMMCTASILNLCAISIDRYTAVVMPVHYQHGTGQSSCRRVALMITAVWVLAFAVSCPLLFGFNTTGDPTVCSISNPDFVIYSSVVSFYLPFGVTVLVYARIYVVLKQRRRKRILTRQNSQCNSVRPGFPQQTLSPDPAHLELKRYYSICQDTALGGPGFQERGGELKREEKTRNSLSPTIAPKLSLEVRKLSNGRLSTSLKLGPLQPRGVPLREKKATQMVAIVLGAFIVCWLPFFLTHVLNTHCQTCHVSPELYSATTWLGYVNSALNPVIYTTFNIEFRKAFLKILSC
Chain of Sodium-dependent noradrenaline transporter (P23975 whole entry): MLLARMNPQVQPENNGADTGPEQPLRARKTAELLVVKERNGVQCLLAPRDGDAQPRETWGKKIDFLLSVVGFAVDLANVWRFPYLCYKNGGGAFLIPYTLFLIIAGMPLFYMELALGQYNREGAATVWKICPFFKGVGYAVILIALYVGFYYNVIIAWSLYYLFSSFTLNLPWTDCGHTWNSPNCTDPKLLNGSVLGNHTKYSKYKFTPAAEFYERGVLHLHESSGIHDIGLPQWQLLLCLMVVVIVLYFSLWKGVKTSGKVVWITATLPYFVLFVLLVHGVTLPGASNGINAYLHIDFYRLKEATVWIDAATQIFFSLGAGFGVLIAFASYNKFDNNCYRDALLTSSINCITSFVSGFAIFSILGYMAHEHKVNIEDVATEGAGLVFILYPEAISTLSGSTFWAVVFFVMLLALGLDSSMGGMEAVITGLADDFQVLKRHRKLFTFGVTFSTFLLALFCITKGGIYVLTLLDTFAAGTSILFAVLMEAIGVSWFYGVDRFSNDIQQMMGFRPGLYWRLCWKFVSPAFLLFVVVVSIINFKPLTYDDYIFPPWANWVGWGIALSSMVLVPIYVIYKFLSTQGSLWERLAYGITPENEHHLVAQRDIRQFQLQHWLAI
Chain of D(2) dopamine receptor (Homo sapiens) (P14416 whole entry): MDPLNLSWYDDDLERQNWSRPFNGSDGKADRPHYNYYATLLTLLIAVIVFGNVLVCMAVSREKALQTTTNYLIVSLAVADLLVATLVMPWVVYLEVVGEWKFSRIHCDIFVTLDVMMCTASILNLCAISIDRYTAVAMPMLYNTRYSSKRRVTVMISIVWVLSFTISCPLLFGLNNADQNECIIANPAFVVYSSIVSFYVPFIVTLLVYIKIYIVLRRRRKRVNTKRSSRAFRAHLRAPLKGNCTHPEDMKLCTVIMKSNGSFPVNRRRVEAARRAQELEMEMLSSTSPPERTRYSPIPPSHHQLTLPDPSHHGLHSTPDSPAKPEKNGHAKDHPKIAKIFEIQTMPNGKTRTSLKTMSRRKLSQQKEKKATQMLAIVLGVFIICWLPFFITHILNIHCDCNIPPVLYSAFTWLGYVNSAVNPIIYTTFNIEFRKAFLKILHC
Chain of 5-hydroxytryptamine receptor 2A (Homo sapiens) (P28223 whole entry): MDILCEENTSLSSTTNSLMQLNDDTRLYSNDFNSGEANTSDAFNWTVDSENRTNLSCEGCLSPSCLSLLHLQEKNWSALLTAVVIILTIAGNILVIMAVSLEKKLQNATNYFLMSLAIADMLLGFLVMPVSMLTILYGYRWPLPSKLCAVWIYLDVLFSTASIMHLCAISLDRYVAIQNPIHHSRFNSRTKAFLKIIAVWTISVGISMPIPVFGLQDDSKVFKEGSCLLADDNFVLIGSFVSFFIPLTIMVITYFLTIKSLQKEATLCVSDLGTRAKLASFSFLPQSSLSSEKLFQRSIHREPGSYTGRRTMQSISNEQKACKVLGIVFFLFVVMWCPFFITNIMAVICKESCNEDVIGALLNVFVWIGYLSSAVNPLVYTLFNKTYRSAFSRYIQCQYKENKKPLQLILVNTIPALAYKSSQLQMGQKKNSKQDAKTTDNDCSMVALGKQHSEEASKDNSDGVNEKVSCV
Chain of 5-hydroxytryptamine receptor 7 (Homo sapiens) (P34969 whole entry): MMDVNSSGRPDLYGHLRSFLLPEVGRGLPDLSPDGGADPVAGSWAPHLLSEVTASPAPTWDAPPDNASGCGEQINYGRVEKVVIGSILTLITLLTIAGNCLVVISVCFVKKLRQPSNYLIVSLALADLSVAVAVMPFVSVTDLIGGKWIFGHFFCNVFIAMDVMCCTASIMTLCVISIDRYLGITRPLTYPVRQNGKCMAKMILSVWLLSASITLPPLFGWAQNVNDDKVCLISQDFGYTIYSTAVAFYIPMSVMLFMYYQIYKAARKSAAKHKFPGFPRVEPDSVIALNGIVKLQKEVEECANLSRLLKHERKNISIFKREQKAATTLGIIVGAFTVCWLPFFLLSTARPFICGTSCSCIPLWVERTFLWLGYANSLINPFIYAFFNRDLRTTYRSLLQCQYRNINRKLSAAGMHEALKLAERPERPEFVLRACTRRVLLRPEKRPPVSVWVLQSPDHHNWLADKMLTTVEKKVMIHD

| Structure (SMILES) | inhibition [4] [%] | inhibition [5] [%] | inhibition [6] [%] | inhibition [7] [%] | inhibition [8] [%] | inhibition [9] [%] | inhibition [10] [%] | inhibition [11] [%] | inhibition [12] [%] | inhibition [13] [%] | IC50 [14] [nM] | IC50 [15] [nM] | inhibition [16] [%] | Activity (Mus musculus [1]) [%] | Activity (Mus musculus [2]) [%] | Activity (Mus musculus [3]) |
| --- | --- | --- | --- | --- | --- | --- | --- | --- | --- | --- | --- | --- | --- | --- | --- | --- |
| OC(CCN1CC=C(Cc2ccccc2)CC1)c1cc2ccccc2s1 (racemic) | 65.4 | 31.5 | 10.6 | 0.2 | 43.5 | 10.8 | 1.2 | 32.5 | 8.2 | 31.2 | 255 | 327 |  | 14 | 34 | Non-toxic |
| OC(CCN1CC=C(Cc2ccccc2)CC1)c1csc2ccccc12 (racemic) | 33.4 | 42.6 | 8.3 | 33.5 | 29.7 | 4.3 | 3.5 | 27.3 | 14.9 | 4.3 | 171 | 385 | 6.5 | 32 | 64 | Non-toxic |
| COc1ccc2cc(C(O)CCN3CC=C(Cc4ccccc4)CC3)ccc2c1Cl (racemic) | 46.5 | 15.6 | 0.5 |  | 5.8 | -0.5 | 11.3 | 32.9 | 33.2 | 57.8 | 265 | 420 | 10.2 | 21 | 57 | Non-toxic |

More lines, main results first:

| inhibition [4] [%] | inhibition [5] [%] | inhibition [6] [%] | inhibition [7] [%] | inhibition [8] [%] | inhibition [9] [%] | inhibition [10] [%] | inhibition [11] [%] | inhibition [12] [%] | inhibition [13] [%] | IC50 [14] [nM] | IC50 [15] [nM] | inhibition [16] [%] | Structure (SMILES) | Activity (Mus musculus [1]) [%] | Activity (Mus musculus [2]) [%] | Activity (Mus musculus [3]) |
| --- | --- | --- | --- | --- | --- | --- | --- | --- | --- | --- | --- | --- | --- | --- | --- | --- |
| 27.3 | 0.9 | 14.1 | 41.6 | 19.2 | 19.2 | 4.6 | 43.5 | 6.7 | 34.2 | 337 | 265 | 9.7 | OC(CCN1CCC(O)(Cc2ccccc2)CC1)c1ccc(Cl)c(Cl)c1 (racemic) | 33 | 64 | Non-toxic |
| 10.3 | 4.8 | 25.1 |  | 0.5 | 31.4 | 10.3 | 16.2 | 15.6 | 10.7 | 425 | 178 | 0.6 | OC(CCN1CC=C(Cc2ccccc2)CC1)c1ccc(Cl)c(Cl)c1 (racemic) | 24 | 35 | Non-toxic |
